{"data": "Measurements gathered from unrelated publications", "target": "Tyrosine-protein kinase ABL2 (ABL2, Homo sapiens, UniProt P42684)", "note": "Compare with care: the assays were run in different laboratories."}
{"Compound": "Nc1ncc(-c2nc(N3CCOCC3)nc(N3CCOCC3)n2)c(C(F)F)n1", "test": "binding, competition with immobilised ligand", "conditions": "10 µM", "quantity": "remaining binding", "result": "99%"}
{"Compound": "O=c1[nH]c2ccccc2n1C1CCN(Cc2ccc(-c3[nH]c4cc5ncnc5cc4nc3-c3ccccc3)cc2)CC1", "test": "cell-free assay", "conditions": "0.5 µM", "quantity": "remaining signal", "result": "96.8%"}
{"Compound": "C#Cc1n[nH]c2c(-c3cn([C@@H](C)c4ccccc4)c(=O)[nH]c3=O)cc(F)cc12", "test": "enzyme activity, inhibitor", "conditions": "0.1 µM", "quantity": "inhibition", "result": "2.4%"}
{"Compound": "COc1ncccc1-c1cnn2ccc(N3CCN(C(=O)OC(C)C)CC3)nc12", "test": "binding, competition with immobilised ligand", "conditions": "1 µM", "quantity": "remaining binding", "result": "100%"}
{"Compound": "Cn1cc(-c2cc(F)cc(N3CCn4c(cc5c4CCCC5)C3=O)c2CO)cc(Nc2ccc(N3CCN(C4COC4)CC3)cn2)c1=O", "test": "enzyme activity, inhibitor", "conditions": "0.1 µM", "quantity": "inhibition", "result": "11%"}
{"Compound": "C#Cc1n[nH]c2c(-c3cn([C@@H](C)c4ccccn4)c(=O)[nH]c3=O)cc(F)cc12", "test": "enzyme activity, inhibitor", "conditions": "0.1 µM", "quantity": "inhibition", "result": "5.9%"}
{"Compound": "Cn1cc(-c2cccc(N3CCc4c(sc5c4CC(C)(C)C5)C3=O)c2CO)cc(Nc2ccncn2)c1=O", "test": "enzyme activity, inhibitor", "conditions": "1 µM", "quantity": "inhibition", "result": "4%"}
{"Compound": "CC(C)(C)c1cc(C=C(C#N)C#N)cc(Br)c1O", "test": "enzyme activity, inhibitor", "conditions": "0.5 µM", "quantity": "remaining activity", "result": "57.1%"}
{"Compound": "COc1cc(Nc2ncc(F)c(Nc3ccc4c(n3)NC(=O)C(C)(C)O4)n2)cc(OC)c1OC", "test": "binding, competition with immobilised ligand", "conditions": "10 µM", "quantity": "inhibition", "result": "77%"}
{"Compound": "Cc1nn(C)cc1-c1nc2c(N3CCN(Cc4ccc(Cl)cc4)CC3)c(Cl)cnc2[nH]1", "test": "binding, competition with immobilised ligand", "conditions": "1 µM", "quantity": "remaining binding", "result": "100%"}
{"Compound": "Cn1cncc1[C@](O)(COc1ccc(C#N)cc1-c1ccc(OC(F)(F)F)cc1)c1ccc(C#N)cc1", "test": "cell-free assay, competition with immobilised ligand", "conditions": "1 µM", "quantity": "remaining binding", "result": "83%"}
